ChEMBL document CHEMBL2176871, “Development of ligands at γ-aminobutyrric acid type A (GABAA) receptor subtype as new agents for pain relief” (Bioorg Med Chem, 2011)
pKi: −log10 of the molar value. Calls of active or inactive are those of the source.

Columns and labels:
[1] = organism: Bos taurus; test: Displacement of [3H]Ro151788 from GABA(A)/BzR in bovine cerebral cortex membrane at 10 uM; type: cell membranes
Summary of the method: (§1)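 Bovine cerebral cortex membranes in 50 mM Tris-citrate pH 7.4; [3H]flumazenil displacement. Compounds first tested at a fixed 10 µM; Ki determined only when inhibition exceeded 80%, using at least six concentrations. Five experiments run in triplicate; IC50 obtained by iterative curve fitting and converted to Ki with the Cheng–Prusoff equation.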

[2] = Displacement of [3H]Ro151788 from GABA(A)/BzR in bovine cerebral cortex membrane; type: cell membranes, Bos taurus; summary of the method: as §1
[3] = system: Rattus norvegicus; test: Antinociceptive activity in Sprague-Dawley rat mononeuropathy pain model assessed as increase in injured paw pressure at 30 mg/kg, po after 15 mins by paw pressure test relative to non-treated control; type: functional
Summary of the method: (§2)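 Chronic constriction injury: loose ligatures placed on the common sciatic nerve under chloral hydrate; contralateral sham dissection. Tested 14 days after surgery. Paw pressure applied at 32 g/s; threshold taken as the force causing the first struggle; cut-off 250 g; pretest outliers (<40 g or >75 g) excluded. Oral dosing in 10 ml/kg; read at 15, 30 and 45 min; compared with a CMC-treated group.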

[4] = system: Rattus norvegicus; test: Toxicity in Sprague-Dawley rat mononeuropathy pain model assessed as effect on contralateral paw pressure at 30 mg/kg, po after 30 mins by paw pressure test; type: organism-based; design: dose 30 mg/kg, route oral; conditions: in vivo, 0.5 h
Summary of the method: (§3)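 Same sciatic-ligation rat model, 14 days after surgery. Threshold measured on the non-operated contralateral hind paw by analgesimeter at 32 g/s; first-struggle endpoint; 250 g cut-off; pretest rats outside 40–75 g rejected. Compound given po in 10 ml/kg; readings at 15, 30 and 45 min.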

[5] = system: Rattus norvegicus; test: Toxicity in Sprague-Dawley rat mononeuropathy pain model assessed as effect on contralateral paw pressure at 30 mg/kg, po after 15 mins by paw pressure test; type: organism-based; design: dose 30 mg/kg, route oral; conditions: in vivo, 0.25 h; summary of the method: as §3
[6] = system: Rattus norvegicus; test: Antinociceptive activity in Sprague-Dawley rat mononeuropathy pain model assessed as increase in injured paw pressure at 30 mg/kg, po after 45 mins by paw pressure test relative to non-treated control; type: functional; summary of the method: as §2
[7] = system: Rattus norvegicus; test: Antinociceptive activity in Sprague-Dawley rat mononeuropathy pain model assessed as increase in injured paw pressure at 30 mg/kg, po after 30 mins by paw pressure test relative to non-treated control; type: functional; summary of the method: as §2
[8] = system: Rattus norvegicus; test: Toxicity in Sprague-Dawley rat mononeuropathy pain model assessed as effect on contralateral paw pressure at 30 mg/kg, po after 45 mins by paw pressure test; type: organism-based; design: dose 30 mg/kg, route oral; conditions: in vivo, 0.75 h; summary of the method: as §3
[9] = system: Mus musculus; test: Anxiolytic activity in ip dosed Swiss albino mouse pain model after 30 mins by light/dark box test; type: functional, organism-based
Summary of the method: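 Male Swiss albino mice were tested in a light/dark box 30 min after dosing. Read-outs were transfers between compartments and time spent in the illuminated side. Dose volume was 10 ml/kg. Results are means ± SEM of 8 mice.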

[10] = system: Mus musculus; test: Anxiolytic activity in ip dosed Swiss albino mouse pain model after 30 mins by light/dark box test in presence of flumazenil; type: functional, organism-based
Summary of the method: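 Light/dark box test in male Swiss albino mice, with drug given 30 min before testing and flumazenil 100 mg/kg i.p. co-administered before the test. Read-outs were transfers between compartments and time in the lit side. Results are means ± SEM of 8 mice.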

Q: Which results are given for `Cc1cnn2c1n[n+]([O-])c1ccc(Cl)cc12`?
A: inhibition [1]: > 80%; pKi [2]: 6.40

Q: Which Activity [3] does the source give for `O=C(OCc1cccs1)c1cnn2c1n[n+]([O-])c1ccc(Cl)cc12` here?
A: 33.6 g

Q: What about the Activity [4] of the same molecule?
A: 57.8 g

Q: And the Activity [5]?
A: 59.3 g

Q: What about the Activity [6] of the same molecule?
A: 32.8 g

Q: And the Activity [7]?
A: 35.2 g

Q: What about the Activity [8] of the same molecule?
A: 60.9 g

Q: And the pKi [2]?
A: 8.17

Q: What does the source list for `[O-][n+]1nc2c(I)cnn2c2cc(OCc3ccccc3)ccc21`?
A: Activity [3]: 37.1 g; Activity [4]: 59.2 g; Activity [5]: 62.7 g; Activity [6]: 36.4 g; Activity [7]: 46.5 g; Activity [8]: 65.1 g

Q: Which results are given for `Cc1cnn2c1nnc1ccc(OCc3ccccc3)cc12`?
A: inhibition [1]: > 80%; pKi [2]: 8.80

Q: For `[O-][n+]1nc2c(I)cnn2c2cc(NCCc3ccccc3)ccc21`, which inhibition [1] is on record?
A: > 80%

Q: What about the pKi [2] of the same molecule?
A: 7.83

Q: With `[O-][n+]1nc2c(I)cnn2c2cc(Cl)ccc21` as the molecule, how does the pKi [2] read?
A: 7.64

Q: For `CN1C(=O)CN=C(c2ccccc2)c2cc(Cl)ccc21`, which Activity [9] is on record?
A: Active

Q: And the Activity [10]?
A: inactive

Q: For `Ic1cnn2c1nnc1ccc(NCc3ccccc3)cc12`, which inhibition [1] is on record?
A: > 80%

Q: And the pKi [2]?
A: 9.15
